Experimental data reported in ChEMBL document CHEMBL1155347, “Synthesis and antimicrobial activities of novel quinoline derivatives carrying 1,2,4-triazole moiety” (2009).
Converted amounts (≈) assume the structure as drawn.

Experiments:
Assay type in all cases: functional
Pseudomonas aeruginosa [1] = assay: Antibacterial activity against Pseudomonas aeruginosa ATCC 27853 after 16 to 18 hrs by serial plate dilution method
Method in brief: (§1)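 Drug serially diluted in Mueller–Hinton broth in tubes, adjusted to pH 5.0 with phosphate buffer. Inoculated with standardized bacterial suspension and incubated 16–18 h at 37 °C. MIC taken as lowest concentration with no visible growth.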

[2] = test system: Trichophyton mentagrophytes; assay: Antifungal activity against recultured Trichophyton mentagrophytes at MIC after 3 to 4 days by agar well diffusion method
Method in brief: (§2)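 Sabouraud agar (peptone, D-glucose, agar; pH 5.7) seeded with spore suspension made by transferring a loopful of fungus to 3 mL normal saline. Excess decanted, plates dried 1 h at 37 °C. Compounds in DMSO at MIC added to punched wells; DMSO control. Triplicate plates kept 3–4 days at 37 °C.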

Talaromyces marneffei [3] = assay: Antifungal activity against recultured Penicillium marneffei by serial plate dilution method
Escherichia coli [4] = assay: Antibacterial activity against Escherichia coli ATCC 25922 at MIC after 3 to 4 days by agar well diffusion method
Aspergillus fumigatus [5] = assay: Antifungal activity against Aspergillus fumigatus NCIM 902 by serial plate dilution method
Aspergillus fumigatus [6] = assay: Antifungal activity against Aspergillus fumigatus NCIM 902 at MIC after 3 to 4 days by agar well diffusion method; method in brief: as §2
Escherichia coli [7] = assay: Antibacterial activity against Escherichia coli ATCC 25922 after 16 to 18 hrs by serial plate dilution method; method in brief: as §1
Pseudomonas aeruginosa [8] = assay: Antibacterial activity against Pseudomonas aeruginosa ATCC 27853 at MIC after 3 to 4 days by agar well diffusion method
Talaromyces marneffei [9] = assay: Antifungal activity against recultured Penicillium marneffei at MIC after 3 to 4 days by agar well diffusion method; method in brief: as §2
[10] = test system: Trichophyton mentagrophytes; assay: Antifungal activity against recultured Trichophyton mentagrophytes by serial plate dilution method
Klebsiella pneumoniae [11] = assay: Antibacterial activity against recultured Klebsiella pneumoniae after 16 to 18 hrs by serial plate dilution method; method in brief: as §1
Aspergillus flavus [12] = assay: Antifungal activity against Aspergillus flavus NCIM 524 by serial plate dilution method
Staphylococcus aureus [13] = assay: Antibacterial activity against Staphylococcus aureus ATCC 25923 after 16 to 18 hrs by serial plate dilution method; method in brief: as §1
Aspergillus flavus [14] = assay: Antifungal activity against Aspergillus flavus NCIM 524 at MIC after 3 to 4 days by agar well diffusion method; method in brief: as §2
Staphylococcus aureus [15] = assay: Antibacterial activity against Staphylococcus aureus ATCC 25923 at MIC after 3 to 4 days by agar well diffusion method
Klebsiella pneumoniae [16] = assay: Antibacterial activity against recultured Klebsiella pneumoniae at MIC after 3 to 4 days by agar well diffusion method

Structure (SMILES) | MIC (Pseudomonas aeruginosa [1]) | MIC (Talaromyces marneffei [3]) | MIC (Aspergillus fumigatus [5]) | MIC (Escherichia coli [7]) | MIC [10] | MIC (Klebsiella pneumoniae [11]) | MIC (Aspergillus flavus [12]) | MIC (Staphylococcus aureus [13]) | inhibition zone (IZ) [2] | inhibition zone (IZ) (Escherichia coli [4]) | inhibition zone (IZ) (Aspergillus fumigatus [6]) | inhibition zone (IZ) (Pseudomonas aeruginosa [8]) | inhibition zone (IZ) (Talaromyces marneffei [9]) | inhibition zone (IZ) (Aspergillus flavus [14]) | inhibition zone (IZ) (Staphylococcus aureus [15]) | inhibition zone (IZ) (Klebsiella pneumoniae [16])
CCN1CCN(c2c(-c3nnc(S)n3CCOC)cnc3c(C(F)(F)F)cccc23)CC1 | 50 µg/mL (≈ 107 µM) | 50 µg/mL (≈ 107 µM) | 50 µg/mL (≈ 107 µM) | 6.25 µg/mL (≈ 13.4 µM) | 6.25 µg/mL (≈ 13.4 µM) | 50 µg/mL (≈ 107 µM) | 50 µg/mL (≈ 107 µM) | 50 µg/mL (≈ 107 µM) | 20 mm | 20 mm | <10 mm | <10 mm | <10 mm | <10 mm | <10 mm | <10 mm
COCCn1c(S)nnc1-c1cnc2c(C(F)(F)F)cccc2c1NCCC(C)(C)C | 50 µg/mL (≈ 110 µM) | 6.25 µg/mL (≈ 13.8 µM) | 6.25 µg/mL (≈ 13.8 µM) | 50 µg/mL (≈ 110 µM) | 6.25 µg/mL (≈ 13.8 µM) | 50 µg/mL (≈ 110 µM) | 6.25 µg/mL (≈ 13.8 µM) | 50 µg/mL (≈ 110 µM) | 20 mm | <10 mm | 16 mm | <10 mm | 16 mm | 16 mm | <10 mm | <10 mm
CC(C)(C)CCNc1c(-c2nnc(S)n2Cc2ccccc2)cnc2c(C(F)(F)F)cccc12 | 12.5 µg/mL (≈ 25.7 µM) | 12.5 µg/mL (≈ 25.7 µM) | 12.5 µg/mL (≈ 25.7 µM) | 12.5 µg/mL (≈ 25.7 µM) | 12.5 µg/mL (≈ 25.7 µM) | 12.5 µg/mL (≈ 25.7 µM) | 12.5 µg/mL (≈ 25.7 µM) | 12.5 µg/mL (≈ 25.7 µM) | 16 mm | 16 mm | 10 mm | 10 mm | 10 mm | 10 mm | 10 mm | 12 mm
FC(F)(F)c1cccc2c(NC3CCCCC3)c(-c3nnc(S)n3Cc3ccccc3)cnc12 | 12.5 µg/mL (≈ 25.8 µM) | 12.5 µg/mL (≈ 25.8 µM) | 12.5 µg/mL (≈ 25.8 µM) | 12.5 µg/mL (≈ 25.8 µM) | 12.5 µg/mL (≈ 25.8 µM) | 12.5 µg/mL (≈ 25.8 µM) | 12.5 µg/mL (≈ 25.8 µM) | 12.5 µg/mL (≈ 25.8 µM) | 16 mm | 16 mm | 10 mm | 10 mm | 10 mm | 10 mm | 10 mm | 12 mm
FC(F)(F)c1cccc2c(Cl)c(-c3nnc(S)n3Cc3ccccc3)cnc12 | 50 µg/mL (≈ 119 µM) | 50 µg/mL (≈ 119 µM) | 50 µg/mL (≈ 119 µM) | 50 µg/mL (≈ 119 µM) | 50 µg/mL (≈ 119 µM) | 50 µg/mL (≈ 119 µM) | 50 µg/mL (≈ 119 µM) | 50 µg/mL (≈ 119 µM) | <10 mm | <10 mm | <10 mm | <10 mm | <10 mm | <10 mm | <10 mm | <10 mm
COCCn1c(S)nnc1-c1cnc2c(C(F)(F)F)cccc2c1N1CCN(C2CCCCC2)CC1 | 50 µg/mL (≈ 96 µM) | 50 µg/mL (≈ 96 µM) | 50 µg/mL (≈ 96 µM) | 6.25 µg/mL (≈ 12 µM) | 6.25 µg/mL (≈ 12 µM) | 50 µg/mL (≈ 96 µM) | 50 µg/mL (≈ 96 µM) | 50 µg/mL (≈ 96 µM) | 20 mm | 20 mm | <10 mm | <10 mm | <10 mm | <10 mm | <10 mm | <10 mm
FC(F)(F)c1cccc2c(N3CCN(C4CCCCC4)CC3)c(-c3nnc(S)n3Cc3ccccc3)cnc12 | 50 µg/mL (≈ 90.5 µM) | 50 µg/mL (≈ 90.5 µM) | 50 µg/mL (≈ 90.5 µM) | 50 µg/mL (≈ 90.5 µM) | 50 µg/mL (≈ 90.5 µM) | 50 µg/mL (≈ 90.5 µM) | 50 µg/mL (≈ 90.5 µM) | 6.25 µg/mL (≈ 11.3 µM) | <10 mm | <10 mm | <10 mm | <10 mm | <10 mm | <10 mm | 16 mm | <10 mm
FC(F)(F)c1cccc2c(N3CCC(N4CCOCC4)CC3)c(-c3nnc(S)n3-c3ccccc3)cnc12 | 6.25 µg/mL (≈ 11.6 µM) | 6.25 µg/mL (≈ 11.6 µM) | 6.25 µg/mL (≈ 11.6 µM) | 6.25 µg/mL (≈ 11.6 µM) | 6.25 µg/mL (≈ 11.6 µM) | 6.25 µg/mL (≈ 11.6 µM) | 6.25 µg/mL (≈ 11.6 µM) | 6.25 µg/mL (≈ 11.6 µM) | 20 mm | 20 mm | 16 mm | 16 mm | 16 mm | 16 mm | 16 mm | 16 mm
NCCN1CCN(c2c(-c3nnc(S)n3Cc3ccccc3)cnc3c(C(F)(F)F)cccc23)CC1 | 50 µg/mL (≈ 97.4 µM) | 50 µg/mL (≈ 97.4 µM) | 50 µg/mL (≈ 97.4 µM) | 6.25 µg/mL (≈ 12.2 µM) | 50 µg/mL (≈ 97.4 µM) | 50 µg/mL (≈ 97.4 µM) | 50 µg/mL (≈ 97.4 µM) | 50 µg/mL (≈ 97.4 µM) | <10 mm | 20 mm | <10 mm | <10 mm | <10 mm | <10 mm | <10 mm | <10 mm

The next lines start with results.

MIC (Pseudomonas aeruginosa [1]) | MIC (Talaromyces marneffei [3]) | MIC (Aspergillus fumigatus [5]) | MIC (Escherichia coli [7]) | MIC [10] | MIC (Klebsiella pneumoniae [11]) | MIC (Aspergillus flavus [12]) | MIC (Staphylococcus aureus [13]) | Structure (SMILES) | inhibition zone (IZ) [2] | inhibition zone (IZ) (Escherichia coli [4]) | inhibition zone (IZ) (Aspergillus fumigatus [6]) | inhibition zone (IZ) (Pseudomonas aeruginosa [8]) | inhibition zone (IZ) (Talaromyces marneffei [9]) | inhibition zone (IZ) (Aspergillus flavus [14]) | inhibition zone (IZ) (Staphylococcus aureus [15]) | inhibition zone (IZ) (Klebsiella pneumoniae [16])
6.25 µg/mL (≈ 15.4 µM) | 6.25 µg/mL (≈ 15.4 µM) | 6.25 µg/mL (≈ 15.4 µM) | 6.25 µg/mL (≈ 15.4 µM) | 6.25 µg/mL (≈ 15.4 µM) | 6.25 µg/mL (≈ 15.4 µM) | 6.25 µg/mL (≈ 15.4 µM) | 6.25 µg/mL (≈ 15.4 µM) | FC(F)(F)c1cccc2c(Cl)c(-c3nnc(S)n3-c3ccccc3)cnc12 | 20 mm | 20 mm | 16 mm | 16 mm | 16 mm | 16 mm | 16 mm | 16 mm
6.25 µg/mL (≈ 14.2 µM) | 6.25 µg/mL (≈ 14.2 µM) | 6.25 µg/mL (≈ 14.2 µM) | 6.25 µg/mL (≈ 14.2 µM) | 6.25 µg/mL (≈ 14.2 µM) | 6.25 µg/mL (≈ 14.2 µM) | 6.25 µg/mL (≈ 14.2 µM) | 6.25 µg/mL (≈ 14.2 µM) | FC(F)(F)c1cccc2c(NC3CC3)c(-c3nnc(S)n3Cc3ccccc3)cnc12 | 20 mm | 20 mm | 16 mm | 16 mm | 16 mm | 16 mm | 16 mm | 16 mm
6.25 µg/mL (≈ 15.3 µM) | 6.25 µg/mL (≈ 15.3 µM) | 6.25 µg/mL (≈ 15.3 µM) | 6.25 µg/mL (≈ 15.3 µM) | 6.25 µg/mL (≈ 15.3 µM) | 6.25 µg/mL (≈ 15.3 µM) | 6.25 µg/mL (≈ 15.3 µM) | 6.25 µg/mL (≈ 15.3 µM) | COCCn1c(S)nnc1-c1cnc2c(C(F)(F)F)cccc2c1NC1CC1 | 20 mm | 20 mm | 16 mm | 16 mm | 16 mm | 16 mm | 16 mm | 16 mm
6.25 µg/mL (≈ 13.8 µM) | 6.25 µg/mL (≈ 13.8 µM) | 6.25 µg/mL (≈ 13.8 µM) | 6.25 µg/mL (≈ 13.8 µM) | 6.25 µg/mL (≈ 13.8 µM) | 6.25 µg/mL (≈ 13.8 µM) | 6.25 µg/mL (≈ 13.8 µM) | 6.25 µg/mL (≈ 13.8 µM) | COCCn1c(S)nnc1-c1cnc2c(C(F)(F)F)cccc2c1NC1CCCCC1 | 20 mm | 20 mm | 16 mm | 16 mm | 16 mm | 16 mm | 16 mm | 16 mm
6.25 µg/mL (≈ 13.7 µM) | 6.25 µg/mL (≈ 13.7 µM) | 6.25 µg/mL (≈ 13.7 µM) | 6.25 µg/mL (≈ 13.7 µM) | 6.25 µg/mL (≈ 13.7 µM) | 6.25 µg/mL (≈ 13.7 µM) | 6.25 µg/mL (≈ 13.7 µM) | 6.25 µg/mL (≈ 13.7 µM) | FC(F)(F)c1cccc2c(N3CCOCC3)c(-c3nnc(S)n3-c3ccccc3)cnc12 | 20 mm | 20 mm | 16 mm | 16 mm | 16 mm | 16 mm | 16 mm | 16 mm
6.25 µg/mL (≈ 14.6 µM) | 6.25 µg/mL (≈ 14.6 µM) | 6.25 µg/mL (≈ 14.6 µM) | 6.25 µg/mL (≈ 14.6 µM) | 6.25 µg/mL (≈ 14.6 µM) | 6.25 µg/mL (≈ 14.6 µM) | 6.25 µg/mL (≈ 14.6 µM) | 6.25 µg/mL (≈ 14.6 µM) | FC(F)(F)c1cccc2c(NC3CC3)c(-c3nnc(S)n3-c3ccccc3)cnc12 | 20 mm | 20 mm | 16 mm | 16 mm | 16 mm | 16 mm | 16 mm | 16 mm
